From ChEMBL document CHEMBL1121598, “Acylthioxanthenes: agents which selectively reduce decerebrate rigidity in the cat” (1980) come the findings set out here.

Holding throughout (type): functional
The nature of assay [1]: Ratio of motor activity and activity A.
Assay [2] has as its system Felis catus. The assay is described as follows: Reduction of the integrated electromyographic response by 50% in cat after intravenous administration. Summed up:
(§1)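 Intercollicular decerebration of cats (midbrain sectioned between colliculi) under halothane, anesthesia then stopped; ≥1 h later, integrated EMG of quadriceps recorded in response to controlled stretches. Drug infused iv in saline in graded doses, stretch response repeated; dose (μmol/kg iv) reducing stretch response by 50% determined.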

A further assay relates to Mus musculus. The assay is described as follows: Reduction of locomotor activity count to 50% of the control in mouse after oral administration. An outline of the steps: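 Mouse locomotor activity by Dews method, modified: drug given orally, activity measured for 5 min starting 1 h later. Dose (μmol/kg po) reducing locomotor activity count to 50% of control determined.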

Assay [3] relates to Felis catus. Put plainly: Reduction of the integrated electromyographic response by 50% in cat after peroral administration.
In assay [4] the test system is Felis catus. Put plainly: Dose of compound to reduce the integrated electromyographic response by 50% in cat after intravenous administration; value from second experiment. An outline of the steps: as §1
In assay [5] the test system is Felis catus. Put plainly: Dose of compound to reduce the integrated electromyographic response by 50% in cat after peroral administration; Range is 5.1-12.5.
Assay [6] has as its system Felis catus. The assay is described as follows: Dose of compound to reduce the integrated electromyographic response by 50% in cat after peroral administration; Range is 5.5-13.7.

Consider `CCCCC(=O)c1ccc2c(c1)/C(=C\C(C)CN(C)C)c1ccccc1S2` (configuration not stated), for which, in assay [1], the Ratio turned out to be 40. The “Activity A” value with Felis catus [2] is 3.29 µM/kg. The molecule also came in with a Locomotor activity with Mus musculus of 132 µM/kg.

For the molecule `CCC(=O)c1ccc2c(c1)/C(=C\C(C)CN1CCOCC1)c1ccccc1S2` (configuration not stated), the Ratio in assay [1] was above 101. In addition, the “Activity A” value in the assay with Felis catus [2] is 6.5 µM/kg. In the assay with Mus musculus, this molecule returned a Locomotor activity above 659 µM/kg.

With `CCCC(=O)c1ccc2c(c1)N(CC(C)CN(C)C)c1ccccc1S2` (configuration not stated), in the assay on Felis catus [3], the “Activity B” value was found to be 1.2 µM/kg. Also, the Ratio in assay [1] was 209. Further, the “Activity A” value in the assay on Felis catus [2] came to 0.65 µM/kg. This molecule also gave a Locomotor activity with Mus musculus of 136 µM/kg.

Regarding `CN(C)CC/C=C1/c2ccccc2Sc2ccc(Cl)cc21` [CHLORPROTHIXENE], in the assay with Felis catus [3], the “Activity B” value turned out to be 2.1 µM/kg. Further, in assay [1], the Ratio came out at 28. Moreover, in the assay with Felis catus [2], the “Activity A” value was found to be 0.39 µM/kg. Moreover, in the assay on Mus musculus, the Locomotor activity worked out at 11 µM/kg.

Consider `CC(/C=C1/c2ccccc2Sc2ccc(C(=O)C(C)C)cc21)CN(C)C` (configuration not stated), for which, in assay [1], the Ratio stood at 216. For the same molecule, the “Activity A” value in the assay with Felis catus [2] was found to be 0.67 µM/kg. This molecule also showed a Locomotor activity with Mus musculus of 145 µM/kg.

For the molecule `CC(=O)c1ccc2c(c1)/C(=C\CCN(C)C)c1ccccc1S2`, the “Activity B” value in the assay with Felis catus [3] was below 5.4 µM/kg. The Ratio in assay [1] worked out at 60. Also, the “Activity A” value with Felis catus [2] came out at 0.54 µM/kg. This molecule gave a Locomotor activity in the assay on Mus musculus of 33 µM/kg.

With `CC(=O)c1ccc2c(c1)/C(=C\C(C)CN(C)C)c1ccccc1S2` (configuration not stated), the Ratio in assay [1] was 72. Moreover, the “Activity A” value in the assay with Felis catus [2] came to 1.31 µM/kg. The molecule further gave a Locomotor activity with Mus musculus of 94 µM/kg.

In the case of `CCC(=O)c1ccc2c(c1)/C(=C\CCN(C)C)c1ccccc1S2` (stereo in doubt; 35) [listing 1 of 2 here], the Ratio in assay [1] came out at 753.

Take `CC(=O)c1ccc2c(c1)C(CC(C)CN(C)C)c1ccccc1S2` (configuration not stated): the “Activity B” value in the assay with Felis catus [3] was above 13 µM/kg. In addition, the Ratio in assay [1] came to 181. Besides, in the assay on Felis catus [2], the “Activity A” value was found to be 2.08 µM/kg. In the assay with Mus musculus, this molecule came in with a Locomotor activity of 377 µM/kg.

Turning to `CC(=O)c1ccc2c(c1)/C(=C\CCN(C)C)c1cc(Cl)ccc1S2` (stereo in doubt; 32) [listing 1 of 2 here], in assay [1], the Ratio stood at 119.

Regarding `CC(=O)c1ccc2c(c1)/C(=C\CCN(C)C)c1cc(Cl)ccc1S2` (stereo in doubt; 32) [listing 2 of 2 here], the “Activity A” value with Felis catus [2] was 0.81 µM/kg. This molecule also showed a Locomotor activity in the assay on Mus musculus of 96 µM/kg.

Turning to `CC(=O)c1ccc2c(c1)N(CC(C)CN(C)C)c1cc(Cl)ccc1S2` (configuration not stated), in the assay with Felis catus [3], the “Activity B” value came to 1 µM/kg. In addition, the Ratio in assay [1] came out at 506. Further, the “Activity A” value in the assay with Felis catus [2] came to 0.32 µM/kg. The same molecule gave a Locomotor activity with Mus musculus of 161 µM/kg.

In the case of `CC(=O)c1ccc2c(c1)C(O)(CC(C)CN(C)C)c1ccccc1S2` (configuration not stated), the “Activity A” value in the assay on Felis catus [4] is above 21.18 µM/kg; in the assay on Felis catus [2], 3.17 µM/kg.

In the case of `CCC(=O)c1ccc2c(c1)/C(=C\C(C)CN(C)C)c1cc(Cl)ccc1S2` (configuration not stated), in the assay with Felis catus [3], the “Activity B” value was above 9.3 µM/kg. Further, the Ratio in assay [1] is 411. For the same molecule, the “Activity A” value with Felis catus [2] worked out at 1.3 µM/kg. In addition, the Locomotor activity in the assay with Mus musculus was 534 µM/kg.

For the molecule `CC(C)C(=O)c1ccc2c(c1)/C(=C\CCN(C)C)c1ccccc1S2`, the Ratio in assay [1] was found to be 218. Moreover, the “Activity A” value in the assay with Felis catus [2] worked out at 0.4 µM/kg. The molecule further displayed a Locomotor activity in the assay on Mus musculus of 89 µM/kg.

As to `CCC(=O)c1ccc2c(c1)/C(=C\C(CC)CN(C)C)c1ccccc1S2` (configuration not stated), the Ratio in assay [1] amounted to 68. In addition, in the assay with Felis catus [2], the “Activity A” value was determined as 4.14 µM/kg. Besides, the Locomotor activity in the assay with Mus musculus was 280 µM/kg.

Take `CCCCC(=O)c1ccc2c(c1)/C(=C\CCN(C)C)c1ccccc1S2`: the “Activity A” value in the assay with Felis catus [2] turned out to be 1.35 µM/kg.

As to `CCC(=O)c1ccc2c(c1)/C(=C\CCN1CCOCC1)c1ccccc1S2`, the Ratio in assay [1] was found to be 463. For the same molecule, the “Activity A” value in the assay with Felis catus [2] is 0.27 µM/kg. The molecule further had a Locomotor activity in the assay with Mus musculus of 125 µM/kg.

With `CCC(=O)c1ccc2c(c1)C(O)(CC1CCN(C)CC1)c1ccccc1S2` (configuration not stated), the Ratio in assay [1] was above 25. For the same molecule, in the assay on Felis catus [2], the “Activity A” value amounted to 19.39 µM/kg. The molecule also yielded a Locomotor activity with Mus musculus above 485 µM/kg.

`CCCC(=O)c1ccc2c(c1)/C(=C\CCN(C)C)c1ccccc1S2`: the Ratio in assay [1] worked out at 334. Further, the “Activity A” value with Felis catus [2] came to 1.5 µM/kg. In the assay with Mus musculus, this molecule had a Locomotor activity above 501 µM/kg. Also, the “Activity B” value in the assay on Felis catus [5] came out at 5.1 µM/kg.

Take `CCC(=O)c1ccc2c(c1)/C(=C\CCN(C)C)c1cc(Cl)ccc1S2`: in the assay with Felis catus [3], the “Activity B” value is above 9.6 µM/kg. For the same molecule, in assay [1], the Ratio was determined as 644. For the same molecule, in the assay with Felis catus [2], the “Activity A” value is 1.08 µM/kg. The molecule further had a Locomotor activity in the assay on Mus musculus of 695 µM/kg.

For `CCCC(=O)c1ccc2c(c1)/C(=C\C(C)CN(C)C)c1ccccc1S2` (configuration not stated), the Ratio in assay [1] worked out at 160. The “Activity A” value with Felis catus [2] worked out at 1.22 µM/kg. In the assay on Mus musculus, this molecule registered a Locomotor activity of 195 µM/kg.

With `CN(C)CCCN1c2ccccc2Sc2ccc(Cl)cc21` [CHLORPROMAZINE], the “Activity B” value in the assay with Felis catus [3] is 2 µM/kg. For the same molecule, the “Activity A” value in the assay with Felis catus [2] was found to be 0.25 µM/kg. In addition, in the assay with Mus musculus, the Locomotor activity came out at 39 µM/kg.

As for `CCC(=O)c1ccc2c(c1)/C(=C\C(C)CN(C)C)c1ccccc1S2` (configuration not stated), the “Activity B” value with Felis catus [3] was above 5.2 µM/kg. Moreover, the Ratio in assay [1] is 501. For the same molecule, the “Activity A” value with Felis catus [2] is 0.52 µM/kg. The molecule also yielded a Locomotor activity in the assay with Mus musculus of 261 µM/kg.

On to `CC(=O)c1ccc2c(c1)/C(=C\CCN(C)C)c1cc(Cl)ccc1S2` (stereo in doubt; 33) [listing 1 of 2 here], for which, in the assay on Felis catus [3], the “Activity B” value is above 5.4 µM/kg. Moreover, in the assay on Felis catus [2], the “Activity A” value is 0.53 µM/kg. In addition, in the assay with Mus musculus, the Locomotor activity was found to be 89 µM/kg.

For the molecule `CC(=O)c1ccc2c(c1)/C(=C\C(C)CN(C)C)c1cc(Cl)ccc1S2` (configuration not stated), the Ratio in assay [1] came to 161. The “Activity A” value in the assay with Felis catus [2] is 1.19 µM/kg. The molecule further had a Locomotor activity in the assay on Mus musculus of 192 µM/kg.

As to `CCC(=O)c1ccc2c(c1)/C(=C\CCN(C)C)c1ccccc1S2` (stereo in doubt; 36) [listing 1 of 2 here], the Ratio in assay [1] was found to be 800.

Turning to `CC(=O)c1ccc2c(c1)/C(=C\CCN(C)C)c1cc(Cl)ccc1S2` (stereo in doubt; 33) [listing 2 of 2 here], in assay [1], the Ratio turned out to be 168.

Consider `CCC(=O)c1ccc2c(c1)/C(=C\CCN1CCN(C)CC1)c1ccccc1S2`, for which the Ratio in assay [1] is 43. The “Activity A” value with Felis catus [2] was found to be 0.67 µM/kg. This molecule registered a Locomotor activity with Mus musculus of 42 µM/kg.

As for `CCC(=O)c1ccc2c(c1)/C(=C\CCN(C)C)c1ccccc1S2` (stereo in doubt; 35) [listing 2 of 2 here], the “Activity B” value with Felis catus [3] stood at 1.9 µM/kg. Besides, the “Activity A” value in the assay with Felis catus [2] came to 0.45 µM/kg. This molecule also gave a Locomotor activity in the assay on Mus musculus of 339 µM/kg.

Take `CCC(=O)c1ccc2c(c1)C(CCCN(C)C)c1cc(Cl)ccc1S2` (configuration not stated): in assay [1], the Ratio worked out at 56. Also, the “Activity A” value in the assay on Felis catus [2] is 6.17 µM/kg. This molecule had a Locomotor activity with Mus musculus of 343 µM/kg.

On to `CCC(=O)c1ccc2c(c1)/C(=C\CCN(C)C)c1ccccc1S2` (stereo in doubt; 36) [listing 2 of 2 here], for which, in the assay on Felis catus [3], the “Activity B” value was 1.8 µM/kg. For the same molecule, in the assay on Felis catus [2], the “Activity A” value is 0.15 µM/kg. In the assay on Mus musculus, this molecule had a Locomotor activity of 120 µM/kg.

Consider `CC(=O)c1ccc2c(c1)C(CCCN(C)C)c1ccccc1S2` (configuration not stated), for which, in the assay on Felis catus [6], the “Activity B” value turned out to be 5.5 µM/kg. Also, in assay [1], the Ratio is 63. Besides, the “Activity A” value with Felis catus [2] stood at 0.9 µM/kg. The molecule further returned a Locomotor activity in the assay with Mus musculus of 57 µM/kg.

Consider `CCC(=O)c1ccc2c(c1)C(=C1CCN(C)CC1)c1ccccc1S2`, for which the Ratio in assay [1] came out at 141. Moreover, the “Activity A” value in the assay on Felis catus [2] turned out to be 0.68 µM/kg. Further, the Locomotor activity in the assay on Mus musculus was found to be 96 µM/kg.

Take `CC(=O)c1ccc2c(c1)N(CCCN(C)C)c1ccccc1S2` [ACEPROMAZINE]: the “Activity B” value in the assay with Felis catus [3] worked out at 1 µM/kg. In assay [1], the Ratio worked out at 393. Also, the “Activity A” value with Felis catus [2] was 0.03 µM/kg. Besides, the Locomotor activity with Mus musculus came out at 11 µM/kg.

For `CN(C)CC/C=C1/c2ccccc2C=Cc2ccc(Cl)cc21`, in the assay on Felis catus [3], the “Activity B” value is above 6.1 µM/kg. For the same molecule, the Ratio in assay [1] came out at 26. Further, in the assay with Felis catus [2], the “Activity A” value amounted to 4.01 µM/kg. This molecule also displayed a Locomotor activity in the assay on Mus musculus of 103 µM/kg.

For `CC(CN1c2ccccc2Sc2ccc(S(=O)(=O)N(C)C)cc21)N(C)C` (configuration not stated) [FONAZINE], in the assay on Felis catus [3], the “Activity B” value worked out at 8.1 µM/kg. For the same molecule, the Ratio in assay [1] is 184. The “Activity A” value in the assay with Felis catus [2] came out at 4.67 µM/kg. Also, the Locomotor activity in the assay with Mus musculus was determined as 860 µM/kg.
